From PubChem
Only a selection was taken, and hits are over-represented in it overall.
Insulin prom act: TRM-6 insulin promoter activation | TRM-6 cells, insulin promoter eGFP reporter, imaging; plate-scaled: unstimulated 0, stimulated control 100 | activation, % at 2 µM | hit rate 0.81% among 130,000 | AID 1296;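 active means activation at 2 µM above a set limit, confirmed on inspection of the cell images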;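 further: share of cells whose green reporter signal exceeds an intensity cutoff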
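System: human fetal islet-derived TRM-6 cells with tamoxifen-inducible insulin promoter–eGFP reporter; input: seeding density of 1,000 cells per well; buffer or medium: Low-glucose (5.5 mM) medium with tamoxifen; incubation: compound exposure 48 h, 37 °C; measured by: high-content imaging of fixed cells with Hoechst nuclear stain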
The depositor's hits bear a star; [ ] = dose if it differs, or a comment.

SMILES	Insulin prom act
Cc1c(OCc2ccc([N+](=O)[O-])cc2)ccc2c3c(c(=O)oc12)CCC3	194
CN(C)CCCN(C(=O)c1ccco1)c1nc2ccc(Cl)cc2s1	0
COc1cccc(C2CC(c3cccc(Br)c3)n3nc(N)nc3N2)c1 (configuration not stated)	38
Cc1nnc(NC(=O)c2cccc(S(=O)(=O)N3CCOCC3)c2)s1	-6
OCCN(Cc1ccccc1)Cc1cccc(F)c1	81*
CN(C)S(=O)(=O)c1ccc(NC(=O)CN2CCCc3ccccc32)cc1	383*
O=C(CCCN1C(=O)c2ccccc2C1=O)NCc1cccnc1	473*
Cc1ccc(N2C(=O)CN(Cc3sccc3C)C2=S)cc1C	-3
Cc1nnc(NC(=O)c2sc3nc(-c4cccs4)cc(C(F)(F)F)c3c2N)s1	107*[may fluoresce]
CCCCCCNC(=O)Cc1ccc(Br)cc1	-7
CC(=O)c1ccc(NC(=O)CSc2nccn2CCc2ccccc2)cc1	7
COc1cc(OC)c(N(C)S(=O)(=O)c2cccc(C(=O)OCc3c(C)noc3C)c2)cc1Cl	6
COc1cc2c(cc1NC(=O)CSc1cccc[n+]1[O-])oc1ccccc12	0
O=C(Nc1ccccc1)C(O)C(O)C(=O)Nc1ccccc1 (configuration not stated)	-5
CCOc1cc(S(=O)(=O)N2CCOCC2)ccc1F	-81
Cc1cc(C)cc(OCC(=O)Nc2ccc3c(c2)C(=O)c2ccccc2C3=O)c1	7
O=C(Nc1ccccc1C(=O)N/N=C/c1ccco1)c1ccc(Cl)cc1	0
COc1cccc(C(=O)NCCC2=CCCCC2)c1	7
O=C(COc1ccc(Cl)c(Cl)c1)NN1C(=O)C2C(C1=O)C1C=CC2C12CC2 (configuration not stated)	6
COc1ccccc1NS(=O)(=O)c1ccc(N/N=C(\C)C(C)C)c([N+](=O)[O-])c1	-9
C/C(=N\NC(=O)CSc1nc(C)cc(C)n1)c1cccs1	-3
Cc1cccc(NC(=O)/C(C#N)=C/c2ccc(Sc3ccccc3)o2)c1C	-100
N#CC1=C(N)Oc2n[nH]c(-c3cccs3)c2C1C1CCCCC1 (configuration not stated)	110*
COC(=O)CCC(=O)Nc1cc(S(=O)(=O)Nc2ccc(Cl)cc2)ccc1N1CCOCC1	103
CCN(CC)S(=O)(=O)c1ccc(NC(=O)CN(c2ccc(OC)cc2OC)S(C)(=O)=O)cc1	133
SMILES	Insulin prom act
CCOC(=O)c1cc2sccc2n1CC(=O)C(C)(C)C	213*
Cc1cc(NC(=O)c2ccc(Cl)cc2)no1	200
CC/C(=C/c1sc2ccccc2[n+]1CC)SC	0
CS(=O)(=O)N(CC(=O)N1CCCCCC1)Cc1ccc(Cl)cc1	-7
C=C(C)c1cccc(C(C)(C)NC(=O)N2CCN(c3ccccc3OC)CC2)c1	-8
O=C(CCSc1nccn1Cc1ccccc1)N1CCOCC1	-8
O=C(CCN1CCN(Cc2ccccc2)CC1)Nc1ccccc1Cl	-3
COc1ccc(/C=C2/C(=O)N=C(N)N2C)cc1OC	252*
CCN(CC)S(=O)(=O)c1ccc(-c2nnc(SCC(=O)Nc3ccc4c(c3)OCO4)o2)cc1	-9
Cc1ccc(CCNC(=O)C2CCN(S(=O)(=O)c3cccc4nsnc34)CC2)cc1	7
O=C(Nc1cccc2c1C(=O)NC2=O)c1cccc(N2C(=O)CCC2=O)c1	5
CC(C)C(C(=O)NCC1CCCO1)N(Cc1ccco1)C(=O)CNS(=O)(=O)c1ccc(F)cc1 (configuration not stated)	109
Cc1cc(C)nc(N/N=C/c2ccccc2)n1	-18
CCOC(=O)c1c(NC(=S)Nc2ccc(Cl)cc2)sc(C)c1C	-5
Cc1ccc(N2C(=O)c3ccc(N)cc3C2=O)cc1C	0
CCCC(=O)C1=C(O)C(C(=O)OC)C(C)(C)CC1=NC(C)C (configuration not stated)	480*
CSc1ccc(S(=O)(=O)Nc2c(C)cccc2C)cc1	-91
CCCCNC(=O)CCN1N=C(c2ccccc2)CCC1=O	136
Cc1cc(C)c(NC(=O)C2=CCN(S(=O)(=O)c3ccc(F)cc3)CC2)c(C)c1	2
CC(C)OC(=O)c1cccc(NC(=O)c2ccccc2)c1	-86
COC(=O)c1cc(OC)c(OC)cc1NC(=O)c1cc(OC)cc(OC)c1	5
COc1ccccc1N1CCN(S(=O)(=O)c2ccc3c4c(cccc24)C(=O)N3C)CC1	7
O=S(=O)(c1ccccc1)N1CCN=C1SCc1ccccc1	0
CC(C)N1CC=C2C(C#N)=C(N)C(C#N)(C#N)[C@H](c3ccoc3)[C@H]2C1	161*
CN(C)c1ccc(/C=C(/C#N)C(=O)NCc2ccccc2)o1	227*
SMILES	Insulin prom act
NS(=O)(=O)c1ccc(NC(=O)CSc2ncn[nH]2)cc1	0
Cc1ccc(NC(=S)N(Cc2ccccc2)Cc2cccs2)c(C)c1	-8
Cc1ccccc1CSCC(Nc1ccc(C(=O)O)cc1[N+](=O)[O-])C(=O)O (configuration not stated)	0
C=CCc1ccc(OCC(O)CN2CCCCC2C)c(OC)c1 (configuration not stated)	6
CCCC(=O)C1=C(O)C(C(=O)OC)C(C)(C)CC1=Nc1cccc2ccccc12 (configuration not stated)	106
CC(=O)Nc1ccc(NC(=O)CN(c2cccc(C)c2)S(C)(=O)=O)cc1	0
Cn1c(CNC(=O)c2ccc(Cl)c(Cl)c2)nnc1SCC(=O)Nc1sc2c(c1C#N)CCCC2	-7
COc1ccccc1NS(=O)(=O)c1cccc2cccnc12	-50
COc1cc(-c2nc(CN3CCN(CC(C)C)C(=O)[C@@H]3C)c(C)o2)ccc1F	270*
CCc1ccc(NC(=O)c2noc3c2CCC3)cc1	8
Cc1cccc(-n2cnc(C(=O)NNC(=S)Nc3ccc(Cl)cc3)c2)n1	-7
Cc1c(C(=O)NN)nn(-c2ccc(Cl)cc2)c(=O)c1C#N	0
O=C(Nc1ccccc1C(=O)O)c1ccc(NC(=O)c2ccc(Br)o2)cc1	-9
CCCn1c(SCC(=O)Nc2ccc(Cl)cc2)n[nH]c1=O	-8
CCOC(=O)C(C)Sc1ncnc2c1nnn2-c1ccc(F)cc1 (configuration not stated)	-9
O=C(Nc1ccccc1O)c1cccc(S(=O)(=O)N2CCOCC2)c1	462*
O=S(=O)(Nc1ccn(-c2ccccc2)n1)c1ccc(Br)cc1	8
CC(=O)Nc1ccc(C(=O)OCC(=O)Nc2ccccc2F)cc1	0
O=C(c1ccccn1)N(Cc1ccco1)C1(C(=O)NC2CCCC2)CCCCC1	81*
O=C1CC(C(=O)O)S/C(=N\NC(=O)c2ccc(F)cc2)N1 (configuration not stated)	0
CCOc1cc(-c2noc(N)c2C(=O)OC)cc(OCC)c1OCC	0
N#CCO/N=C(\c1ccccc1)c1ccncc1	0
CCC(=O)N(Cc1cc2cc(OC)ccc2[nH]c1=O)c1ccc(C)cc1C	236*
Cc1nc(C#N)c(N/N=C/c2cccc(Cl)c2)o1	300*
COc1ccc(-c2nc(NC(=O)C3CC(=O)N(c4ccc5c(c4)OCCO5)C3)sc2C)cc1 (configuration not stated)	3
CCCS(=O)(=O)N1CCC(C(=O)NCc2ccc3c(c2)OCO3)CC1	0
O=C(c1ccco1)N(CCC(c1ccccc1)c1ccco1)Cc1ccccc1 (configuration not stated)	7
